Published values collected from several papers.
Compare with care: the assays were run in different laboratories.
Target: Phosphatidylinositol 4-phosphate 5-kinase type-1 alpha (PIP5K1A, Homo sapiens, UniProt Q99755)

| SMILES | observed | mode | method | concentration | quantity | result |
| --- | --- | --- | --- | --- | --- | --- |
| Cc1ccc(NC(=O)c2ccc(C)c(C(F)(F)F)c2)cc1C#Cc1nn(C2CCC(O)CC2)c2ncnc(N)c12 (centres unmarked) | cell-free assay | inhibitor |  | 10 µM | remaining signal | 102% |
| Cc1ccc(C(=O)Nc2ccc(CN3CCN(C)CC3)c(C(F)(F)F)c2)cc1C#Cc1cnc2cccnn12 | enzyme activity | inhibitor |  | 23.5 nM | remaining activity | 79% |
| O=C(CSc1nc2nccnc2c(=O)n1CCc1ccccc1)Nc1nccs1 | enzyme activity | inhibitor |  | 10 µM | inhibition | -2% |
| Cc1cc(NC(=O)c2cccc3cc(-c4cccc5[nH]nc(N)c45)ccc23)ccc1F | enzyme activity | inhibitor |  | 0.1 µM | activity vs control | 96% |
| Nc1ncnc2occ(-c3ccc(NC(=O)Nc4cc(C(F)(F)F)ccc4F)cc3)c12 | enzyme activity | inhibitor |  | 20 µM | remaining activity | 60% |
| CN1CC(Oc2cnc(C#N)cc2-c2ccn3nc(NC(=O)C4CC4)cc3c2)C1 | enzyme activity | inhibitor |  | 1 µM | inhibition | 0% |
| CCOCCn1cc(C(=O)Nc2ccc(-n3nc(-c4cccnc4)cc3C(F)(F)F)cn2)ccc1=O | cell-free assay |  | competition with immobilised ligand | 1 µM | remaining binding | 100% |
| Cc1cnc(NC2CCOCC2)nc1-n1cnc(C(=O)NC(CN)c2cc(F)cc(Cl)c2)c1 (centres unmarked) | enzyme activity | inhibitor | radiometric | 1 µM | remaining activity | 100% |
| COCCOc1nc(-c2ccc(Cl)nc2)nc2c1CN(C(=O)c1ncn3ccccc13)CC2 | cell-free assay |  | competition with immobilised ligand | 0.1 µM | remaining binding | 100% |
| CS(=O)(=O)Nc1cccc(-c2csc(NC(=O)CSc3nc4nccnc4c(=O)n3CCc3ccccc3)n2)c1 | enzyme activity | inhibitor |  | 10 µM | inhibition | -1% |
| COc1cc(Cl)c(C(=O)N[C@@H](CN[C@H]2CC[C@@H](N)CC2)Cc2ccc(C#N)cc2)cc1-c1ccc(CN[C@H](C)c2ccc(C)cc2)o1 | enzyme activity | inhibitor |  | 1 µM | remaining activity | 106% |
